Assay results: ChEMBL document CHEMBL1137942, “Design, synthesis, and biological activity of novel, potent, and selective (benzoylaminomethyl)thiophene sulfonamide inhibitors of c-Jun-N-terminal kinase” (J Med Chem, 2004)

Tests used:
[1] = test system: SCG; assay: Cell activity of JNK inhibitors in neuronal apoptosis assay in SCG cells, percentage rescued neurons at 1uM compound concentration after 48 hours; type: functional, Rattus norvegicus
Summary of the method: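 They were cultured in Leibowitz medium with 5% rat serum, 0.75 µg/mL NGF 7S and arabinosine C 10^-5 M. On day 4, medium was switched to 10 µg/mL anti-NGF antibody without NGF or AraC, with inhibitor in 1% DMSO. After 24 h, cells were refed initial medium minus AraC. After another 24 h, viability was read by MTT (0.5 mg/mL, 30 min, 37 °C), OD 590 nm.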

[2] = target: RAC-beta serine/threonine-protein kinase (Homo sapiens) (UniProt P31751); assay: Percentage activity of human PKB beta in the presence of 10uM of compound and 10uM of ATP in comparison with control
[3] = target: Fibroblast growth factor receptor 3 (Homo sapiens) (UniProt P22607); assay: Percentage activity of human FGFR3 in the presence of 10 uM of compound and 10 uM of ATP in comparison with control
[4] = target: Serine/threonine-protein kinase D2 (Homo sapiens) (UniProt Q9BZL6); assay: Percentage activity of human PKD2 in the presence of 10 uM of compound and 10 uM of ATP in comparison with control
[5] = target: BDNF/NT-3 growth factors receptor TrkB (Homo sapiens) (UniProt Q16620); assay: Percentage activity of human TrkB in the presence of 10 uM of compound and 10 uM of ATP in comparison with control
[6] = target: Cyclin-dependent kinase 5/CDK5 activator 1 (Homo sapiens) (UniProt Q00535+Q15078); assay: Percentage activity of human CDK5 (with […]) in the presence of 10 uM of compound and 10 uM of ATP in comparison with control; type: protein-complex assay
[7] = species on record: Rattus norvegicus; assay: Percentage activity of rat AMPK in the presence of 10 uM of compound and 10 uM of ATP in comparison with control
[8] = target: Mitogen-activated protein kinase 10 (Homo sapiens) (UniProt P53779); assay: Percentage activity of human JNK3 in the presence of 10 uM of compound and 10 uM of ATP in comparison with control
[9] = target: Mitogen-activated protein kinase 14 (Homo sapiens) (UniProt Q16539); assay: Percentage activity of human SAPK2a in the presence of 10 uM of compound and 10 uM of ATP in comparison with control
[10] = target: Rho-associated protein kinase 2 (Homo sapiens) (UniProt O75116); assay: Percentage activity of human ROCK-II in the presence of 10 uM of compound and 10 uM of ATP in comparison with control
Chain of Rho-associated protein kinase 2 (Homo sapiens) (O75116 whole entry, looked up): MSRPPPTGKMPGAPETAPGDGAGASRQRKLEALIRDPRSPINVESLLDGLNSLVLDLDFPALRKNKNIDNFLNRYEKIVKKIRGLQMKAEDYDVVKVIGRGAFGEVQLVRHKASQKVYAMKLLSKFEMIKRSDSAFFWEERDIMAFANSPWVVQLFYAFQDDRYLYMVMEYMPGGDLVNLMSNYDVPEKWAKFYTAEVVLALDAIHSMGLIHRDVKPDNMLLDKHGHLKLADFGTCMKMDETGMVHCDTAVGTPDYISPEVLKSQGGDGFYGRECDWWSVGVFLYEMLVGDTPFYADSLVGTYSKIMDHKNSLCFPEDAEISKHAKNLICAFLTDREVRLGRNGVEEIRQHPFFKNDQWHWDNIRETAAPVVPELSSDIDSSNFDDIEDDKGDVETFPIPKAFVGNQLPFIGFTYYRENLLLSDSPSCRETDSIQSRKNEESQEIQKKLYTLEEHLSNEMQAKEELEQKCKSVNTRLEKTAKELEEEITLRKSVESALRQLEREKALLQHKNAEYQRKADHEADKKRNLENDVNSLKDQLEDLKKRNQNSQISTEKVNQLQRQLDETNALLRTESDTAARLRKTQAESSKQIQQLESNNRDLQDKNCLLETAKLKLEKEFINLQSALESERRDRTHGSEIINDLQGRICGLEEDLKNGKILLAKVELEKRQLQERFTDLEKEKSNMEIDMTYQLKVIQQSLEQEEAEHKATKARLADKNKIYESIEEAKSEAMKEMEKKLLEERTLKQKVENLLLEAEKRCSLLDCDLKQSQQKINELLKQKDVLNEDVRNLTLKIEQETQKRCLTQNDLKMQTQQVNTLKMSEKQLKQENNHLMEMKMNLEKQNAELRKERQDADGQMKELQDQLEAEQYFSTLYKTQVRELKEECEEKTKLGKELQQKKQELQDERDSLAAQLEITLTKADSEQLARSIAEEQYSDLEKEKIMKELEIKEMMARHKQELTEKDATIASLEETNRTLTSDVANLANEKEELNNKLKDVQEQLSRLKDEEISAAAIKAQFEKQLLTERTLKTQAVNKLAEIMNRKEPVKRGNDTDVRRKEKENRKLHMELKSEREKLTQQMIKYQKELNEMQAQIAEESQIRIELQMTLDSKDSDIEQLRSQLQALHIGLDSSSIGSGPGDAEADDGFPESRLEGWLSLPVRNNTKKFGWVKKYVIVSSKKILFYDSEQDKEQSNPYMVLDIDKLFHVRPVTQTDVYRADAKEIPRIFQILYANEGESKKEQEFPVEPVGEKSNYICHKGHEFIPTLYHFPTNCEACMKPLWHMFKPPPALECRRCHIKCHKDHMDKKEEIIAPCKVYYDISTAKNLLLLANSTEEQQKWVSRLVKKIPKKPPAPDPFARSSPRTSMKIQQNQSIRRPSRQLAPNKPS

[11] = target: Ca2+/calmodulin-dependent protein kinase II (CaM kinase II) (Rattus norvegicus) (UniProt P11275+P08413+P15791+P11730); assay: Percentage activity of rat CaMKII in the presence of 10uM of compound and 10uM of ATP in comparison with control; type: protein assay
[12] = target: cAMP-dependent protein kinase (PKA) (Homo sapiens) (UniProt P22694+P17612+P22612); assay: Percentage activity of human PKA in the presence of 10 uM of compound and 10 uM of ATP in comparison with control; type: protein assay
[13] = target: Ribosomal protein S6 kinase (P70S6K) (Homo sapiens) (UniProt Q9UBS0+P23443); assay: Percentage activity of human p70S6K in the presence of 10 uM of compound and 10 uM of ATP in comparison with control; type: protein-complex assay
[14] = target: Insulin-like growth factor 1 receptor (Homo sapiens) (UniProt P08069); assay: Percentage activity of human IGF-1R in the presence of 10 uM of compound and 10 uM of ATP in comparison with control
Chain of Insulin-like growth factor 1 receptor (Homo sapiens) (P08069 31-736 limits assumed): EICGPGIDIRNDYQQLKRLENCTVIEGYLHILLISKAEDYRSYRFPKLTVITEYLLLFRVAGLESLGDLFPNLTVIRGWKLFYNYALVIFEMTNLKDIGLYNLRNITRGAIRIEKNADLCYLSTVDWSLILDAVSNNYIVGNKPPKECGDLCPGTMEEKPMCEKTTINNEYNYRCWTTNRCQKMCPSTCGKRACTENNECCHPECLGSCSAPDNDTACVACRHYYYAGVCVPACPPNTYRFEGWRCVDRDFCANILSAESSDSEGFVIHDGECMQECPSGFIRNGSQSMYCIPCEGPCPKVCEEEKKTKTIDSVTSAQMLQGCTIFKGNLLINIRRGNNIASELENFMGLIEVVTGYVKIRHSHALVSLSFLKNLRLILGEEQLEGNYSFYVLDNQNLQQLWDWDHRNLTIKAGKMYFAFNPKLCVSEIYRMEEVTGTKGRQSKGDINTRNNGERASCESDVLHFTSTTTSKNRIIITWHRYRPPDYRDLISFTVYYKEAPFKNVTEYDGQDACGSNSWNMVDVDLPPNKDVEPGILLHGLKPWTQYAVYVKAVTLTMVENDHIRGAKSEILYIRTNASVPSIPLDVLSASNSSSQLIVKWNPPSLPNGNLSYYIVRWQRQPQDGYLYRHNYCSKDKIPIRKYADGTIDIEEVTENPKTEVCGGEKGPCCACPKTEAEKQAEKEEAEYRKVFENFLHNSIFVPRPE
Chain of Insulin-like growth factor 1 receptor (Homo sapiens) (P08069 741-1367 limits assumed): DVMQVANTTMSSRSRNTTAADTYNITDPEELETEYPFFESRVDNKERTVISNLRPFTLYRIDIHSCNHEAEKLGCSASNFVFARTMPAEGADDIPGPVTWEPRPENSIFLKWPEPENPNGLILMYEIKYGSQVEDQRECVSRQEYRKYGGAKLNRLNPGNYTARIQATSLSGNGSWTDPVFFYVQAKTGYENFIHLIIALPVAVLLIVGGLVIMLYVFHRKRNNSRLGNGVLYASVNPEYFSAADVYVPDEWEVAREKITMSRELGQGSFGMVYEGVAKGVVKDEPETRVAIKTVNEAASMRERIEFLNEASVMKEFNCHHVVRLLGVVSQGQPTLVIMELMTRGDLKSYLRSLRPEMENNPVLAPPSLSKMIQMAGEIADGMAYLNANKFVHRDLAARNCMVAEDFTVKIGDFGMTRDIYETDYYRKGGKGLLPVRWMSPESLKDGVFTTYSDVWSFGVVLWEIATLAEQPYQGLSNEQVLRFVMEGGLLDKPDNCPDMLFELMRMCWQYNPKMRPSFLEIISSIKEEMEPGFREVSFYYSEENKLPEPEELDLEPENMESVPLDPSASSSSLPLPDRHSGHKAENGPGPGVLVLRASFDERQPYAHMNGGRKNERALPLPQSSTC

[15] = test system: SCG; assay: Cell activity of JNK inhibitors in neuronal apoptosis assay in SCG cells, percentage rescued neurons at 3uM compound concentration after 24 hours; type: functional, Rattus norvegicus
[16] = target: Tyrosine-protein kinase Lck (Homo sapiens) (UniProt P06239); assay: Percentage activity of human Lck in the presence of 10 uM of compound and 10 uM of ATP in comparison with control
[17] = target: Tyrosine-protein kinase Fes/Fps (Homo sapiens) (UniProt P07332); assay: Percentage activity of human Fes in the presence of 10 uM of compound and 10 uM of ATP in comparison with control
Chain of Tyrosine-protein kinase Fes/Fps (Homo sapiens) (P07332 whole entry): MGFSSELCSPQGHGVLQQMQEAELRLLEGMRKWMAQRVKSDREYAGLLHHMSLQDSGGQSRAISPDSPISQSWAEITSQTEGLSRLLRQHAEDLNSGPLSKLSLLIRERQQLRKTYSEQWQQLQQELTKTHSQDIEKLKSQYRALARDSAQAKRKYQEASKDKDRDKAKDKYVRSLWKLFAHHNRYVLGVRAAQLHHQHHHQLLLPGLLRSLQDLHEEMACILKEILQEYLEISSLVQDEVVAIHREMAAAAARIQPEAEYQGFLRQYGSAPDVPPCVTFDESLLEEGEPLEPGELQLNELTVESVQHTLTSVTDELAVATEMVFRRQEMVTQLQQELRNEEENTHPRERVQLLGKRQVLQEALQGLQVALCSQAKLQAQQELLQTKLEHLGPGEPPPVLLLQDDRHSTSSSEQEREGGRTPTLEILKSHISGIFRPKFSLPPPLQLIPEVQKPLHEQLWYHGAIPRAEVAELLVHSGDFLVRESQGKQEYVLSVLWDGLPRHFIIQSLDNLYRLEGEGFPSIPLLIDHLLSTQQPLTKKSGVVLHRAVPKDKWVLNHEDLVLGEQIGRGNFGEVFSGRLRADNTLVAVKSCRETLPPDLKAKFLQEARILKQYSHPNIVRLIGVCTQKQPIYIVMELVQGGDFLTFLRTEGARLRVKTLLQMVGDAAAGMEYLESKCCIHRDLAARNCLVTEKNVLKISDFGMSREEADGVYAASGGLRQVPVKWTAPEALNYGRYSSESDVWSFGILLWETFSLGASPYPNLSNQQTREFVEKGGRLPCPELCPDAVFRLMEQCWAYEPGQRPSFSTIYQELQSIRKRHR

[18] = target: MAP kinase-activated protein kinase 2 (Homo sapiens) (UniProt P49137); assay: Percentage activity of human MAPKAP-K2 in the presence of 10uM of compound and 10uM of ATP in comparison with control
[19] = target: Dual specificity mitogen-activated protein kinase kinase 4 (Mus musculus) (UniProt P47809); assay: Percentage activity of mouse MKK4 in the presence of 10 uM of compound and 10 uM of ATP in comparison with control
Chain of Dual specificity mitogen-activated protein kinase kinase 4 (Mus musculus) (P47809 whole entry): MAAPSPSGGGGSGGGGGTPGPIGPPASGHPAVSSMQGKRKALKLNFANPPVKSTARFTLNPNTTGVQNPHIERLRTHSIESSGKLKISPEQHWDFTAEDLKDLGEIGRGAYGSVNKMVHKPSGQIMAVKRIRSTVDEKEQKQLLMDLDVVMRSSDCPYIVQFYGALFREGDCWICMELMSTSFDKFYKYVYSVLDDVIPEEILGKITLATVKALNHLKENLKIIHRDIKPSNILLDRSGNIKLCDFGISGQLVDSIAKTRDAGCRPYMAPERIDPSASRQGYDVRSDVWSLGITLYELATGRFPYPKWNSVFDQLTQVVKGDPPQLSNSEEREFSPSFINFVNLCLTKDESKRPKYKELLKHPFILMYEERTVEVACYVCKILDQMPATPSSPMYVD

[20] = target: Dual specificity mitogen-activated protein kinase kinase 1 (Homo sapiens) (UniProt Q02750); assay: Percentage activity of human MEK1 in the presence of 10 uM of compound and 10 uM of ATP in comparison with control
[21] = target: CDK6/cyclin D3 (Homo sapiens) (UniProt P30281+Q00534); assay: Percentage activity of human CDK6 with cyclin D3) in the presence of 10uM of compound and 10uM of ATP in comparison with control; type: protein-complex assay
[22] = test system: SCG; assay: Cell activity of JNK inhibitors in neuronal apoptosis assay in SCG cells, percentage rescued neurons at 10 uM compound concentration after 24 hours; type: functional, Rattus norvegicus
[23] = target: Tyrosine-protein kinase receptor UFO (Homo sapiens) (UniProt P30530); assay: Percentage activity of human Axl in the presence of 10 uM of compound and 10 uM of ATP in comparison with control
Chain of Tyrosine-protein kinase receptor UFO (Homo sapiens) (P30530 whole entry): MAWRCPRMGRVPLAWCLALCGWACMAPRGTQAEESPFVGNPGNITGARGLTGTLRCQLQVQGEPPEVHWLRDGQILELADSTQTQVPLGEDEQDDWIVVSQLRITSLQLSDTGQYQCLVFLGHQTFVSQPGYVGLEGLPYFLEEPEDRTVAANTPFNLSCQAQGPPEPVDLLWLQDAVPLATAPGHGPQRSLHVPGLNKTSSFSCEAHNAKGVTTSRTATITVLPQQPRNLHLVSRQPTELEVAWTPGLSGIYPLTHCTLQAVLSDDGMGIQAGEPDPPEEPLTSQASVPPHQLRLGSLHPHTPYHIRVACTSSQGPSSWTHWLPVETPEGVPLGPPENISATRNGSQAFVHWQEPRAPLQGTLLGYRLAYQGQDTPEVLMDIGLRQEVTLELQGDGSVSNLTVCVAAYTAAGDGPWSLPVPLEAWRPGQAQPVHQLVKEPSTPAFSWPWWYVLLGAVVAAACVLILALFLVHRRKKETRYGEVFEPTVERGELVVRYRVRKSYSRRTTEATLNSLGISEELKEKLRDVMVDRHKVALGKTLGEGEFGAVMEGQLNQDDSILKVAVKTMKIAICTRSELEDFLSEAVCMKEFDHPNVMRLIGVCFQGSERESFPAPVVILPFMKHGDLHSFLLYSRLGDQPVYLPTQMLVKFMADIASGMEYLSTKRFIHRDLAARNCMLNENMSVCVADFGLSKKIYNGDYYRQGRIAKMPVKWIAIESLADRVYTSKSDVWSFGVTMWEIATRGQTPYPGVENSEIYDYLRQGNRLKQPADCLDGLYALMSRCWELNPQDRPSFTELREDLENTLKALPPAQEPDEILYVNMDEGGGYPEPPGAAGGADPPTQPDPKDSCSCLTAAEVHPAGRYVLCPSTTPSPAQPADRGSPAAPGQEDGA

[24] = species on record: Homo sapiens; assay: Percentage activity of human Rsk2 in the presence of 10 uM of compound and 10 uM of ATP in comparison with control
[25] = target: Dual specificity mitogen-activated protein kinase kinase 6 (Homo sapiens) (UniProt P52564); assay: Percentage activity of human MKK6 in the presence of 10 uM of compound and 10 uM of ATP in comparison with control
[26] = target: Serine/threonine-protein kinase D1 (Homo sapiens) (UniProt Q15139); assay: Percentage activity of human PKC mu in the presence of 10 uM of compound and 10 uM of ATP in comparison with control
[27] = target: Serine/threonine-protein kinase Sgk1 (Homo sapiens) (UniProt O00141); assay: Percentage activity of human SGK in the presence of 10 uM of compound and 10 uM of ATP in comparison with control
[28] = target: Serine/threonine-protein kinase PAK 2 (Homo sapiens) (UniProt Q13177); assay: Percentage activity of human PAK2 in the presence of 10 uM of compound and 10 uM of ATP in comparison with control
[29] = target: Ribosomal protein S6 kinase alpha-3 (Homo sapiens) (UniProt P51812); assay: Percentage activity of human Rsk3 in the presence of 10uM of compound and 10uM of ATP in comparison with control

## O=C(NCc1ccc(S(=O)(=O)N2CCC(n3nnc4ccccc43)CC2)s1)c1ccc(Cl)cc1
[1]
  Rescued neurons: 2.2%
[2]
  Activity: 118%
[3]
  Activity: 76%
[4]
  Activity: 95%
[5]
  Activity: 83%
[6]
  Activity: 103%
[7]
  Activity: 90%
[8]
  Activity: 6%
[9]
  Activity: 77%
[10]
  Activity: 101%
[11]
  Activity: 93%
[12]
  Activity: 78%
[13]
  Activity: 77%
[14]
  Activity: 108%
[15]
  Rescued neurons: 22.9%
[16]
  Activity: 85%
[17]
  Activity: 134%
[18]
  Activity: 74%
[19]
  Activity: 112%
[20]
  Activity: 98%
[21]
  Activity: 102%
[22]
  Rescued neurons: 27.3%
[23]
  Activity: 134%
[24]
  Activity: 77%
[25]
  Activity: 106%
[26]
  Activity: 93%
[27]
  Activity: 67%
[28]
  Activity: 88%
[29]
  Activity: 97%
